Screening results from PubChem BioAssay.
Most compounds without a hit are left out; they make up all but 1.9% or so of the library.
LMPTP inh: blocks human LMPTP phosphatase | AID 651560 | hit rate 0.22% among 360,000 | recombinant LMPTP-A, OMFP fluorogenic substrate, fluorescence intensity | inhibition, % at 20 µM | P24666;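 active means compounds that cut the enzyme signal by at least half of the control window in the single-dose screen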;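 further: plate controls were DMSO wells with enzyme plus substrate for no effect and substrate without enzyme for full effect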
Target sequence (P24666 whole entry, looked up): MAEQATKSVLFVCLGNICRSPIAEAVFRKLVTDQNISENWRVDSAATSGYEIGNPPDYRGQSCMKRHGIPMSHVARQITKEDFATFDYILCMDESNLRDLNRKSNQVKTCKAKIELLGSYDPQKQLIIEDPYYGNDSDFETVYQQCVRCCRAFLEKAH
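Material: LMPTP-A; amount: 0.625 nM enzyme; doses: single 20 µM dose; times: reaction 50 min, room temperature, dark; technique: fluorescence intensity of OMFP turnover product; benchmarks: no-enzyme and uninhibited controls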
CSN inh: blocks human CSN-mediated cullin deneddylation; Q92905; Purified CSN, SCF-Nedd8-OG deneddylation, fluorescence polarization; inhibition, % at 12.5 µM; hit rate 0.38% among 360,000;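 active means pattern-corrected inhibition above about 35%, with an unprinted fluorescence ratio check between 0.5 and 1.5, limit read from the data, passing the limit was not always enough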;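 further: 0% = enzyme with substrate and 100% = substrate without enzyme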
Target sequence (Q92905 whole entry, looked up, one chain of several): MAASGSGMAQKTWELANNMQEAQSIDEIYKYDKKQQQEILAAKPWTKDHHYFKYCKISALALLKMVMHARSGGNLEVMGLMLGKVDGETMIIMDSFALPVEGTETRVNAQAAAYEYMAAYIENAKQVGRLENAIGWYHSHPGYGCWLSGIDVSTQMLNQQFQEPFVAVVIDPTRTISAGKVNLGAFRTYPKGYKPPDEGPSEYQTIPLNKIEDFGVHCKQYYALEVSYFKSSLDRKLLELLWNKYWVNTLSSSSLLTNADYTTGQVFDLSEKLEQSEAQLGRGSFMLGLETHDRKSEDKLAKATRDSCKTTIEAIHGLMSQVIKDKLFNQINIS
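Test system: purified human Csn5 enzyme expressed in HEK293T cells. Amount: 0.24 nM enzyme. Reagent: SCFSkp2-Nedd8OG substrate at 10 nM final. Schedule: 90 min incubation of compound, enzyme and substrate at room temperature. Detection: fluorescence polarization. Read-out: % inhibition of substrate cleavage by Csn5.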
DNMT1 inh: inhibitors of human DNMT1 | DNMT1 molecular beacon, Hinp1I cleavage, fluorescence | inhibition (reported as % activation of signal), % at 10 µM | hit rate 0.83% among 360,000; in the data active means inhibition above about 50%
STEP block: STEP (human) phosphatase inhibition; P54829; recombinant STEP, OMFP fluorogenic substrate, fluorescence; inhibition, % at 20 µM; hit rate 0.25% among 360,000; AID 588621;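 active means inhibition at 20 µM, scaled per plate between control wells, above about 37%, limit read from the data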;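 further: 0% = DMSO with enzyme and substrate and 100% = substrate only without enzyme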
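medium = Bis-Tris buffer pH 6.0, 2.5 mM DTT, 0.005% Tween 20 | test system = STEP (striatal-enriched tyrosine phosphatase) enzyme, cell-free | measure = normalized % inhibition | compound dosing = 20 µM, 1% DMSO | also added = 25 µM OMFP | schedule = reaction 20 min, ambient temperature | measured by = fluorescence read at 480 nm ex / 540 nm em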
Scp-1 inhibitor: Scp-1 (human) phosphatase inhibition | Q9GZU7 | Recombinant Scp1, phosphopeptide, malachite green phosphate absorbance | inhibition, % at 20 µM | hit rate 0.88% among 340,000 | AID 493091;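 active means inhibition above about 50% at 20 µM, limit read from the data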;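 further: plate controls were DMSO wells with enzyme for no effect and wells lacking enzyme for full effect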
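System: SCP-1 catalytic domain; Reagent: Phospho 17-mer peptide substrate; Doses: one concentration, 20 µM, with 1.0% DMSO; Incubation: 45 min room-temperature reaction, 5 min colour, 30 min stabiliser; Signal: Phosphate-binding colour reagent, absorbance read at 630 nm.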
SUMO1-SIM PPI: modulators of human SUMO1-mediated protein-protein interactions; hit rate 0.33% among 360,000; inhibition, % at 20 µM; P63165; SUMO1 binding to a labelled peptide, TR-FRET, 1 h; AID 602429; in the data active means inhibition above about 37%
Target sequence (P63165 whole entry, looked up): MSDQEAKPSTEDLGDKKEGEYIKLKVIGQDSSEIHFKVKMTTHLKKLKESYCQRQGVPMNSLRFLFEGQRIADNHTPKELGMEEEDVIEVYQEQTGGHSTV
Scp1 confirm: confirmation of human Scp-1 phosphatase inhibitors; inhibition, % at 20 µM; recombinant SCP-1 catalytic domain, phosphate release, malachite green absorbance; AID 540281; shares compounds with Scp-1 inhibitor; hit rate 61% among 2,500;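 further: plate controls were DMSO with enzyme for no effect and buffer wells lacking enzyme for full effect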
MG interference: interferes with malachite green readout, flagging false Scp-1 hits; shares compounds with Scp-1 inhibitor; Colorimetric interference counterscreen, malachite green absorbance 630 nm; apparent inhibition (interference), % at 20 µM; 2,500 tested, under 10 active; AID 540313;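 further: compounds added after enzyme reaction finished so only phosphate colour detection is probed; plate controls were DMSO wells with completed Scp-1 reaction for no effect and substrate wells lacking enzyme for full effect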
Scp1 DSF: Scp-1 (human) binding by thermal shift. shares compounds with Scp-1 inhibitor. Recombinant SCP1, Sypro Orange thermal shift Tm. thermal shift relative to vanadate control, % at 40 µM. hit rate 25% among 1,500. AID 540329;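 active means substances whose mean melting-temperature shift, as a percentage of the reference inhibitor's shift, reaches about 5.3%, limit read from the data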;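 further: 0% = Tm of DMSO wells and 100% = Tm with sodium orthovanadate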
DNMT1 interf DR: counter-screen for DNMT1 inhibitors: spectral interference, dose response. shares compounds with DNMT1 inh. molecular beacon fluorescence. IC50, µM. AID 602382. 200 tested, under 10 active; call rule not given here
DNMT1 inh conf: DNMT1 inhibition confirmation, single concentration. DNMT1 molecular beacon HinP1I cleavage, fluorescence. hit rate 8% among 2,300. shares compounds with DNMT1 inh. AID 602385. inhibition, % at 10 µM;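 active means average inhibition of at least 30% in the single-concentration confirmation test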
DNMT1 interf: beacon fluorescence artifact counter-screen. shares compounds with DNMT1 inh. DNMT1 molecular beacon spectral interference counterscreen, fluorescence 485/520. activation (fluorescence interference), % at 10 µM. hit rate 1% among 2,300;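 active means activation of at least 30% at 10 µM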;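 further: DNMT1 catalytic domain with a HinP1I cleavage step and a FAM/dabcyl DNA beacon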
STEP inh conf: confirmation of human STEP phosphatase inhibitors; recombinant STEP, OMFP fluorogenic substrate, fluorescence; inhibition, % at 20 µM; hit rate 32% among 520; shares compounds with STEP block; AID 623866; call rule not given here;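 further: 0% = enzyme with substrate plus DMSO and 100% = substrate without enzyme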
Starred values were filed as active, the others as inactive; . = not tested or not shown.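 How the source made its calls, unless noted: active means inhibition of at least 30% at 20 µM; inactive means the rest.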

SMILES	LMPTP inh	CSN inh	DNMT1 inh	STEP block	Scp-1 inhibitor	SUMO1-SIM PPI	Scp1 confirm	MG interference	Scp1 DSF	STEP inh conf	others
O=C(NNC(=O)c1cc2cc3ccccc3nc2s1)c1cccc(Cl)c1	63*	23	78*	97*	98*	-2	73*	-13	-27	3	DNMT1 inh conf=2;DNMT1 interf=1
C=CCOc1ccc(C=NNc2ccc(S(=O)(=O)Nc3ccccc3C(=O)O)cc2[N+](=O)[O-])cc1OC	100*	40	90*	100*	71*	69*	82*	-19	15*	.	DNMT1 interf DR=>99;DNMT1 inh conf=110*;DNMT1 interf=-12
CCN(C(=O)COC(=O)c1ccc(O)cc1)c1cccc2ccccc12	-1	-5	1	-2	0	5	.	.	.	.
CCOC(=O)N1CCC(NC(=O)CCc2nc(-c3ccc(C)cc3)no2)CC1	0	5	-2	-1	-1	1	.	.	.	.
CC1(C)NC(=O)N(CCCCOc2cccc(C(F)(F)F)c2)C1=O	-2	0	-6	1	-4	1	-4	-8	.	.
Cc1ccc(C(=O)NNC(=O)CSc2nnc3c(n2)[nH]c2ccc(F)cc23)cc1	52*	43*	105*	56*	67*	7	76*	-12	-20	-5	DNMT1 inh conf=5;DNMT1 interf=-1
Cc1ccc(-n2nc3c(c2NC(=O)C(C)(C)C)CSC3)c(C)c1	-2	2	3	0	3	0	.	.	.	.
CC(=O)N1CCOc2ccc(S(=O)(=O)NCc3ccc(F)cc3)cc21	22	1	26	73*	62*	-2	50*	-16	-9	30*
CCc1c(C)[nH]n(-c2ccc(Oc3ccccc3)c(S(=O)(=O)O)c2)c1=O	1	10	66*	53*	79*	13	80*	-1	2	36*
C/C(=N\NC(=O)c1ccccc1O)c1ccc(NC(=O)Cc2ccccc2)cc1	59*	11	0	84*	101*	37	84*	-15	0	79*
O=C(NNC(=O)c1cc2cc3ccccc3nc2s1)c1ccc(F)cc1	32	11	11	97*	105*	-5	68*	-13	-4	4
Cc1ccc(C(=O)CN(CCCC(N)=O)C(=O)c2ccncc2)cc1	-2	4	1	2	-6	-1	.	.	.	.
O=[N+]([O-])c1ccc(O)c(Nc2ncnc3ccccc23)c1	91*	77	2	97*	98*	-10	81*	-5	3	36*
COCCC(C(=O)Oc1c(C(C)(C)C)cc(C)cc1C(C)(C)C)c1ccccc1 (stereo not drawn)	1	0	6	4	-3	2	.	.	.	.
O=C(COC(=O)Cc1c(F)cccc1Cl)Nc1ccc2[nH]c(=O)[nH]c2c1	2	1	-2	0	6	12	.	.	.	.
CCc1ccc(OCC(=O)Nc2ccc(-c3nc4ccccc4o3)c(O)c2)cc1	39	-1	77*	66*	100*	2	73*	-21	-1	19*	DNMT1 inh conf=4;DNMT1 interf=3
COc1ccc(-n2nc(C(=O)NCC(=O)Nc3ccccn3)c3ccccc3c2=O)cc1Cl	15	19	16	48*	63*	4	43*	-9	-5	32*
C=CCN1C=CC(=O)[C@@H](OC(=O)Nc2ccc(Br)cc2)[C@H]1c1ccccc1Br	1	-1	7	-4	-5	-1	.	.	.	.
Cn1c2ccccc2c(=O)c2c(=O)n(C3CCCCCC3)c(C3CCCCC3)nc21	12	-5	68*	60*	97*	-7	18	6	.	7	DNMT1 inh conf=1;DNMT1 interf=-5
Cc1ccc(C(=O)Oc2ccc(C(=O)COC(=O)C3CC(=O)N(Cc4ccco4)C3)cc2)cc1 (stereo not drawn)	2	32	66*	4	60*	6	48*	-18	3	.	DNMT1 inh conf=12;DNMT1 interf=2
O=C(COC(=O)c1cc(=O)[nH]c2ccccc12)NC1CCCCCCC1	0	-8	2	7	-5	-10	.	.	.	.
O=C(OCc1cc(=O)n2cc(Br)ccc2n1)C1COc2ccccc2O1 (stereo not drawn)	1	3	6	-1	16	-24	.	.	.	.
CCOC(=O)N1CCN(C(=O)c2cn(CC)c3ccc(S(=O)(=O)N4CCCCC4)cc3c2=O)CC1	0	-2	5	7	-6	1	.	.	.	.
COc1cccc(Nc2c(Nc3cccc(OC)c3)c(=O)c2=O)c1	78*	14	67*	97*	92*	16	68*	-11	2	23
N#C/C(=C\c1ccc(OCc2ccc(F)cc2)cc1)C(=O)Nc1cccc(C(=O)O)c1	31	21	-3	92*	93*	26	74*	-4	5	6
CCCCCCNC(=O)c1cc(-c2ccco2)nc2ccccc12	6	17	106*	10	71*	-8	67*	-14	2	.	DNMT1 inh conf=9;DNMT1 interf=7
COc1ccc(C(=O)c2ccc([N+](=O)[O-])cc2Cl)cc1	2	-13	-1	-1	-3	-29	.	.	.	.
O=C(N/N=C/c1ccoc1)c1cc(O)cc(O)c1	35	44	93*	61*	63*	43*	58*	-16	4	98*	DNMT1 interf DR=>99;DNMT1 inh conf=21;DNMT1 interf=-5
COc1ccc(NC(=O)/C(C#N)=C\c2ccc(OCc3ccc(C(=O)O)cc3)c(OC)c2)cc1	76*	-2	-5	89*	75*	8	62*	-7	-10	5
